Laboratory results: ChEMBL document CHEMBL4359877, “Identification of benzothiazinones containing an oxime functional moiety as new anti-tuberculosis agents” (Eur J Med Chem, 2019)

Tests used:
[1] = MRT in ICR mouse at 25 mg/kg, po measured upto 24 hrs by HPLC analysis; assay type: ADME, organism-based; conditions: in vivo
Summary of the method: (§1)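 Female SPF ICR mice, 18–22 g, fasted overnight, 3 per group; single oral dose 25 mg/kg as suspension in 0.5% CMC. Jugular vein blood drawn at 0.25, 0.5, 1, 2, 4, 6, 8 and 24 h; serum deproteinised with acetonitrile, dried, redissolved and quantified by HPLC. AUC, t1/2, Cmax and Tmax taken directly from concentration–time data.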

[2] = Tmax in Sprague-Dawley rat at 200 mg/kg, po measured upto 24 hrs by HPLC analysis; assay type: ADME, organism-based; conditions: in vivo
Summary of the method: (§2)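 SD rats, 180–220 g; single intravenous dose 2.5 mg/kg or oral doses of 25, 50 or 200 mg/kg, n = 6, half of each sex. Serum sampling, acetonitrile deproteinisation and HPLC quantification followed the mouse procedure. Parameters derived from concentration–time data; F% obtained from the oral and IV exposures.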

[3] = Cmax in Sprague-Dawley rat at 2.5 mg/kg, iv measured upto 24 hrs by HPLC analysis; assay type: ADME, organism-based; design: dose 2.5 mg/kg, route intravenous; conditions: in vivo; summary of the method: as §2
[4] = Tmax in Sprague-Dawley rat at 25 mg/kg, po measured upto 24 hrs by HPLC analysis; assay type: ADME, organism-based; conditions: in vivo; summary of the method: as §2
[5] = system: Mycobacterium tuberculosis; assay: Antimycobacterial activity against Mycobacterium tuberculosis H37Rv assessed as reduction in bacterial cell growth by Low-oxygen recovery assay; assay type: functional
[6] = Mutagenicity in Salmonella typhimurium TA100 in absence of S9 fraction by mini-Ames test; assay type: toxicity; conditions: salmonella enterica subsp. enterica serovar typhimurium
[7] = AUC (0 to infinity) in Sprague-Dawley rat at 200 mg/kg, po by HPLC analysis; assay type: ADME, organism-based; design: dose 200 mg/kg, route oral, time infinity; conditions: in vivo; summary of the method: as §2
[8] = Oral bioavailability in Sprague-Dawley rat at 200 mg/kg measured upto 24 hrs by HPLC analysis; assay type: ADME, organism-based; conditions: in vivo; summary of the method: as §2
[9] = Half life in ICR mouse at 25 mg/kg, po measured upto 24 hrs by HPLC analysis; assay type: ADME, organism-based; conditions: in vivo; summary of the method: as §1
[10] = Half life in Sprague-Dawley rat at 50 mg/kg, po measured upto 24 hrs by HPLC analysis; assay type: ADME, organism-based; conditions: in vivo; summary of the method: as §2
[11] = Cmax in Sprague-Dawley rat at 50 mg/kg, po measured upto 24 hrs by HPLC analysis; assay type: ADME, organism-based; design: dose 50 mg/kg, route oral; conditions: in vivo; summary of the method: as §2
[12] = Half life in Sprague-Dawley rat at 2.5 mg/kg, iv measured upto 24 hrs by HPLC analysis; assay type: ADME, organism-based; conditions: in vivo; summary of the method: as §2
[13] = Mutagenicity in Salmonella typhimurium TA100 in presence of S9 fraction by mini-Ames test; assay type: toxicity, subcellular; conditions: salmonella enterica subsp. enterica serovar typhimurium
[14] = biological target: Cytochrome P450 3A4 (Homo sapiens, UniProt P08684); assay: Inhibition of CYP3A4 (unknown origin); assay type: ADME
[15] = Tmax in Sprague-Dawley rat at 50 mg/kg, po measured upto 24 hrs by HPLC analysis; assay type: ADME, organism-based; conditions: in vivo; summary of the method: as §2
[16] = Mutagenicity in Salmonella typhimurium TA102 in presence of S9 fraction by mini-Ames test; assay type: toxicity, subcellular; conditions: salmonella enterica subsp. enterica serovar typhimurium
[17] = Half life in Sprague-Dawley rat at 200 mg/kg, po measured upto 24 hrs by HPLC analysis; assay type: ADME, organism-based; conditions: in vivo; summary of the method: as §2
[18] = Mutagenicity in Salmonella typhimurium TA102 in absence of S9 fraction by mini-Ames test; assay type: toxicity; conditions: salmonella enterica subsp. enterica serovar typhimurium
[19] = system: Mycobacterium tuberculosis; assay: Antimycobacterial activity against Mycobacterium tuberculosis H37Rv assessed as reduction in bacterial cell growth at 32 ug/ml by Low-oxygen recovery assay; assay type: functional
[20] = system: Mycobacterium tuberculosis; assay: Antimycobacterial activity against Mycobacterium tuberculosis H37Rv ATCC 27294 assessed as reduction in bacterial cell growth incubated for 7 days by microplate alamar blue assay; assay type: functional; conditions: H37Rv ATCC 27294, 168 h
Summary of the method: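 MABA: H37Rv or clinical MDR isolates (resistant to INH and RFP, Beijing Chest Hospital patients) grown to late log phase in 7H9 with glycerol, Tween 80 and ADC, washed, filtered and frozen. Two-fold compound dilutions with 2 × 10⁵ CFU per well, 37 °C; Alamar blue plus Tween 80 added on day 7, fluorescence (ex 530/em 590) read after 16–24 h. MIC = lowest concentration giving ≥90% fluorescence reduction versus mean of bacterium-only controls; RIF and INH as positive controls.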

[21] = Half life in Sprague-Dawley rat at 25 mg/kg, po measured upto 24 hrs by HPLC analysis; assay type: ADME, organism-based; conditions: in vivo; summary of the method: as §2
[22] = AUC (0 to infinity) in Sprague-Dawley rat at 50 mg/kg, po by HPLC analysis; assay type: ADME, organism-based; design: dose 50 mg/kg, time infinity, route oral; conditions: in vivo; summary of the method: as §2
[23] = biological target: Cytochrome P450 2D6 (Homo sapiens, UniProt P10635); assay: Inhibition of CYP2D6 (unknown origin); assay type: ADME
[24] = AUC (0 to infinity) in ICR mouse at 25 mg/kg, po measured upto 24 hrs by HPLC analysis; assay type: ADME, organism-based; design: dose 25 mg/kg, time infinity, route oral; conditions: in vivo; summary of the method: as §1
[25] = Acute toxicity in Sprague-Dawley rat assessed as death at 2 g/kg, po measured continuously for first 4 hrs followed by every 1 hr for next 24 hrs and subsequent 8 hrs interval for 7 days; assay type: organism-based; conditions: in vivo, 2000 mg/kg
Summary of the method: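 SD rats, 180–220 g, randomised, ten per group, food withheld overnight. Single oral dose of 2 g/kg suspended in 5% CMC; controls given vehicle only. Watched continuously for 4 h, hourly for the next 24 h, then every 8 h through day 7 for deaths or changes. Read-out is survivors/total at 7 days.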

[26] = biological target: Cytochrome P450 2C19 (Homo sapiens, UniProt P33261); assay: Inhibition of CYP2C19 (unknown origin); assay type: ADME
[27] = system: Mycobacterium tuberculosis; assay: Antituberculosis activity against Mycobacterium tuberculosis H37Rv infected in BALB/C mouse assessed as colony forming unit in lungs at 25 mg/kg, po administered once daily via gavage for 5 days per week for 3 weeks starting from 10 days post-infection (reference value: 6.44 +/- 0.34); assay type: functional
[28] = biological target: Voltage-gated inwardly rectifying potassium channel KCNH2 (Homo sapiens, UniProt Q12809); assay: Inhibition of human ERG transfected in HEK293 cells by whole-cell patch clamp method; assay type: cell-based
[29] = Cmax in ICR mouse at 25 mg/kg, po measured upto 24 hrs by HPLC analysis; assay type: ADME, organism-based; design: dose 25 mg/kg, route oral; conditions: in vivo; summary of the method: as §1
[30] = Cmax in Sprague-Dawley rat at 25 mg/kg, po measured upto 24 hrs by HPLC analysis; assay type: ADME, organism-based; design: dose 25 mg/kg, route oral; conditions: in vivo; summary of the method: as §2
[31] = Cytotoxicity against African green monkey Vero cells assessed as reduction in cell viability; assay type: cell-based; conditions: chlorocebus sabaeus
[32] = Oral bioavailability in Sprague-Dawley rat at 25 mg/kg measured upto 24 hrs by HPLC analysis; assay type: ADME, organism-based; conditions: in vivo; summary of the method: as §2
[33] = Cmax in Sprague-Dawley rat at 200 mg/kg, po measured upto 24 hrs by HPLC analysis; assay type: ADME, organism-based; design: dose 200 mg/kg, route oral; conditions: in vivo; summary of the method: as §2
[34] = biological target: Cytochrome P450 2C9 (Homo sapiens, UniProt P11712); assay: Inhibition of CYP2C9 (unknown origin); assay type: ADME
[35] = AUC (0 to infinity) in Sprague-Dawley rat at 25 mg/kg, po by HPLC analysis; assay type: ADME, organism-based; design: dose 25 mg/kg, route oral, time infinity; conditions: in vivo; summary of the method: as §2
[36] = Tmax in ICR mouse at 25 mg/kg, po measured upto 24 hrs by HPLC analysis; assay type: ADME, organism-based; conditions: in vivo; summary of the method: as §1
[37] = Oral bioavailability in Sprague-Dawley rat at 50 mg/kg measured upto 24 hrs by HPLC analysis; assay type: ADME, organism-based; conditions: in vivo; summary of the method: as §2
[38] = AUC (0 to infinity) in Sprague-Dawley rat at 2.5 mg/kg, iv by HPLC analysis; assay type: ADME, organism-based; design: dose 2.5 mg/kg, route intravenous, time infinity; conditions: in vivo; summary of the method: as §2
[39] = biological target: T1, Cytochrome P450 1A2 (Homo sapiens, UniProt P05177); assay: Inhibition of CYP1A2 (unknown origin); assay type: ADME
T1 sequence (P05177 whole entry): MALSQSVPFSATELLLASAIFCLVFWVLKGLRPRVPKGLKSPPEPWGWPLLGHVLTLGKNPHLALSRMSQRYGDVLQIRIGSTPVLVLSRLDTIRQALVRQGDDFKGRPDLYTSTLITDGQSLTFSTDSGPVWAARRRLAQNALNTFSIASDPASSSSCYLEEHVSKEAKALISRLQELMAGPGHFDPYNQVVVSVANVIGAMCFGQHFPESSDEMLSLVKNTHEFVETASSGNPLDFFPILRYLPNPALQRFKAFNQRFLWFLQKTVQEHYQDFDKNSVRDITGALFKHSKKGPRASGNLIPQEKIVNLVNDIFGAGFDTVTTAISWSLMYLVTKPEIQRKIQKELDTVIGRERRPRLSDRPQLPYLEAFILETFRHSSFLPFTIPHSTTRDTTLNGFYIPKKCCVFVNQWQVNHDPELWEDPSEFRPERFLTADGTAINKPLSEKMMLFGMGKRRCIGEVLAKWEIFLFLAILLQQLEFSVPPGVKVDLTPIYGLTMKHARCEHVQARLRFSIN

Sequence of Cytochrome P450 2C9 (P11712 whole entry): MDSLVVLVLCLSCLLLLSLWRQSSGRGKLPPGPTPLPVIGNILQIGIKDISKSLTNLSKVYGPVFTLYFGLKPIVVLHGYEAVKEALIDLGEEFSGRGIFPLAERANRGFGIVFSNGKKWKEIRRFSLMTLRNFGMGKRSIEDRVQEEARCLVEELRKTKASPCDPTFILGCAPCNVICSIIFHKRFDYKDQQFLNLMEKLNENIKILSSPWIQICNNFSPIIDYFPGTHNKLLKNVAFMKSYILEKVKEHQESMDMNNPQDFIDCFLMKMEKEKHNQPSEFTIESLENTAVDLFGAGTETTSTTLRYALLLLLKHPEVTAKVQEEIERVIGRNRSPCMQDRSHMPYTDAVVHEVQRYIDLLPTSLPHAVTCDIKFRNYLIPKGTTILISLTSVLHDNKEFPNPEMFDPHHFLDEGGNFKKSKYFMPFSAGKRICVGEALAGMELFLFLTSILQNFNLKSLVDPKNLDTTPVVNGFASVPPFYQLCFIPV
Sequence of Cytochrome P450 3A4 (P08684 whole entry): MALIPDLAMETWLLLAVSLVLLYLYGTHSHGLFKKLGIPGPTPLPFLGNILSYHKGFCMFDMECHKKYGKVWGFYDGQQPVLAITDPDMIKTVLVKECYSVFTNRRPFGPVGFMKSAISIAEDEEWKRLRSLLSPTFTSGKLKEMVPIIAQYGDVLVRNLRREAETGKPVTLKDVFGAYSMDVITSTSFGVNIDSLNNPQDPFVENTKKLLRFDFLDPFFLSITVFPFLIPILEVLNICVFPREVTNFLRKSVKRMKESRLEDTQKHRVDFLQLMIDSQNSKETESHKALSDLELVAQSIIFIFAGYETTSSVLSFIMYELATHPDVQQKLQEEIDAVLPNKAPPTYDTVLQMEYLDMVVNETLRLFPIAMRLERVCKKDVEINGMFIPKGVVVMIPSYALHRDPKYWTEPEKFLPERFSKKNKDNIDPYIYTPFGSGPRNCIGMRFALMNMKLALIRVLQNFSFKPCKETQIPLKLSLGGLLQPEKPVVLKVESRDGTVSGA
Sequence of Voltage-gated inwardly rectifying potassium channel KCNH2 (Q12809 whole entry): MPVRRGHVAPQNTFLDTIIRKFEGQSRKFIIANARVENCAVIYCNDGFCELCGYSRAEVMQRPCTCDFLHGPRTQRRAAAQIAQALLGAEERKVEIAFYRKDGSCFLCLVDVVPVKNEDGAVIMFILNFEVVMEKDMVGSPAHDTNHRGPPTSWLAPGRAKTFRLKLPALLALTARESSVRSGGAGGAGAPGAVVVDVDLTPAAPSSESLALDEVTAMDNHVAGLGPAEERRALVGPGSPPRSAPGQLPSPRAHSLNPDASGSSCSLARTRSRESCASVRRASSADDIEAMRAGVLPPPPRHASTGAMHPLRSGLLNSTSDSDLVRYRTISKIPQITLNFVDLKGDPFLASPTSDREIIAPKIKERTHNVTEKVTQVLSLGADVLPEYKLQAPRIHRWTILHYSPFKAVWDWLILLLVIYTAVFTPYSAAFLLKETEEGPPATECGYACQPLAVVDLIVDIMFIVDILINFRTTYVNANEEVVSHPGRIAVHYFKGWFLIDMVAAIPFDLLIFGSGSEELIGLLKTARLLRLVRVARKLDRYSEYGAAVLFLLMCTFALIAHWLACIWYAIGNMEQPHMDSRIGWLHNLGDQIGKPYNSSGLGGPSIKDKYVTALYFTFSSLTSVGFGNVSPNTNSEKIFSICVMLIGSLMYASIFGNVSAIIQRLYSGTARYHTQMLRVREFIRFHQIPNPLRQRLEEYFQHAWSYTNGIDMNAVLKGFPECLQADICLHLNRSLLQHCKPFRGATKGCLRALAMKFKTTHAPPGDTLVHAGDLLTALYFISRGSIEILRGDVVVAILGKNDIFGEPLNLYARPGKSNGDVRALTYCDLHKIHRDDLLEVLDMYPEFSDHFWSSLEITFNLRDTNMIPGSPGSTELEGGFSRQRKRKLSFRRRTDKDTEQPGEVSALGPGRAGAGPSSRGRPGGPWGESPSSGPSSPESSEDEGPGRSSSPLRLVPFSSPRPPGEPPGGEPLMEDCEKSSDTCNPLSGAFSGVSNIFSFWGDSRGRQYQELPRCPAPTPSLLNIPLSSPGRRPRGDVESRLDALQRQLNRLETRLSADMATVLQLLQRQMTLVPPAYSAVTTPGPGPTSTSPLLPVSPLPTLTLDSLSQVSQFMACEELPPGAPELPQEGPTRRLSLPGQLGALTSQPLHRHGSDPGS
Sequence of Cytochrome P450 2C19 (P33261 whole entry): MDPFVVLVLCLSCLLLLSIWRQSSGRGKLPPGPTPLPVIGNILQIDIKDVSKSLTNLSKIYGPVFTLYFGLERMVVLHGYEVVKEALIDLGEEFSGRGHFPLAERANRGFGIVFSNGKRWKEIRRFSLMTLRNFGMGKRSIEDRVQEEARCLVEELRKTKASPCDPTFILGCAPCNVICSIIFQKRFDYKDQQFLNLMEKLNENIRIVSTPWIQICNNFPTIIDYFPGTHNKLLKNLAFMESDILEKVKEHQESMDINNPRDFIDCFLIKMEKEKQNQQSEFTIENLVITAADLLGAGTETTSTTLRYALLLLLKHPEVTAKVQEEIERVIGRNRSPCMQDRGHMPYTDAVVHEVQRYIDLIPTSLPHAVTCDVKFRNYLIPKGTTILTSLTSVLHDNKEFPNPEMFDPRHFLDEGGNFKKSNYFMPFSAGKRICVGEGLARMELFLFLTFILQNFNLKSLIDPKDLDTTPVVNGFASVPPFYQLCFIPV
Sequence of Cytochrome P450 2D6 (P10635 whole entry): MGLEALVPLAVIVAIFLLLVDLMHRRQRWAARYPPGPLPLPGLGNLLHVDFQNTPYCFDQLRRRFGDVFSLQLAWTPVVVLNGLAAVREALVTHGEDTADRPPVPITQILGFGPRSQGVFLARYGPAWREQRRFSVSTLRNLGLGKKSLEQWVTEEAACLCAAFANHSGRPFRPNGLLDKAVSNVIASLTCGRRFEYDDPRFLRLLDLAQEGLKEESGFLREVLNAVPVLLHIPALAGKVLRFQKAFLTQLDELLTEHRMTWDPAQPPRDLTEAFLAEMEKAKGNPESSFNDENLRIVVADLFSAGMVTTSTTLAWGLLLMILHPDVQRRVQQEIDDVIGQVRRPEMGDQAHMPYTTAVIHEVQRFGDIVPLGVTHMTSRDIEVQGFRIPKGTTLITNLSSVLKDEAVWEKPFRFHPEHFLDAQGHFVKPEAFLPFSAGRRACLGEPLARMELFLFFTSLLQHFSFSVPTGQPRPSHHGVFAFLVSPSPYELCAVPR

## O=c1nc(N2CCN(CC3CCCCC3)CC2)sc2c([N+](=O)[O-])cc(C(F)(F)F)cc12 [MACOZINONE]
[1]
  MRT: 3.17 h
[2]
  Tmax: 2.5 h
[3]
  Cmax: 1440 ng/mL
[4]
  Tmax: 0.91 h
[5]
  MIC: > 32 µg/mL
[6]
  Activity: Non-Toxic
[7]
  AUC(0-inf): 4720 ng·h/mL
[8]
  bioavailability: 3.82%
[9]
  half-life: 2.78 h
[10]
  half-life: 4.86 h
[11]
  Cmax: 694 ng/mL
[12]
  half-life: 1.64 h
[13]
  Activity: Non-Toxic
[14]
  IC50: > 10 µM
[15]
  Tmax: 1.33 h
[16]
  Activity: Non-Toxic
[17]
  half-life: 5.76 h
[18]
  Activity: Non-Toxic
[19]
  inhibition at 32 µg/mL: 78%
[20]
  MIC90: < 0.016 µg/mL
[21]
  half-life: 4.23 h
[22]
  AUC(0-inf): 3120 ng·h/mL
[23]
  IC50: > 10 µM
[24]
  AUC(0-inf): 1660 ng·h/mL
[25]
  Activity: Non-Toxic
[26]
  IC50: 3.77 µM
[27]
  Activity: 2.65 log10CFU
[28]
  IC50: 102 µM
[29]
  Cmax: 912 ng/mL
[30]
  Cmax: 463 ng/mL
[31]
  CC50: > 64 µg/mL
[32]
  bioavailability: 10.7%
[33]
  Cmax: 804 ng/mL
[34]
  IC50: > 10 µM
[35]
  AUC(0-inf): 1600 ng·h/mL
[36]
  Tmax: 0.25 h
[37]
  bioavailability: 10.2%
[38]
  AUC(0-inf): 1540 ng·h/mL
[39]
  IC50: > 10 µM
